Activity calls are given as the source filed them. No cut-off for these calls is given here.

The source of these data is ChEMBL document CHEMBL3352379, “Potent heterocyclic ligands for human complement c3a receptor” (J Med Chem, 2014).

For experiment [1], the target named is T1, C3a anaphylatoxin chemotactic receptor (Homo sapiens, UniProt Q16581).
T1 sequence (Q16581 whole entry): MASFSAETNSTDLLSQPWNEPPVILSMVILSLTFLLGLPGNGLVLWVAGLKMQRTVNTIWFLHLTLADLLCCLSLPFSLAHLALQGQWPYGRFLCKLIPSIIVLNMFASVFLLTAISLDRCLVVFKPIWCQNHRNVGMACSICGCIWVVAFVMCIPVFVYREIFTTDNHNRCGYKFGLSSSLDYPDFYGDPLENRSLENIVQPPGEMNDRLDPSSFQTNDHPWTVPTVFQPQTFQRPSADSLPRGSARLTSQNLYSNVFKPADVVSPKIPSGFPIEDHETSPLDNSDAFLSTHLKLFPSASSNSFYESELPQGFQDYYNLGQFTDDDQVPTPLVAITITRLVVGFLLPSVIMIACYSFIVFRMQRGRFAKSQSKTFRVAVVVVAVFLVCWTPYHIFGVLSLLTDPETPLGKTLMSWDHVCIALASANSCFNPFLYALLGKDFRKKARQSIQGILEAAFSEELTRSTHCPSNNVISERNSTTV
Briefly: Displacement of [125I]-C3a from C3AR in HMDMs by scintillation counting method. For orientation: Displacement assays read how much labelled ligand stays bound in the presence of the test substance.

The target of experiment [2] is T1, C3a anaphylatoxin chemotactic receptor. The experiment in a line: Antagonist activity against C3AR in HMDMs assessed as inhibition of C3a-induced intracellular calcium release by Fluo-3 AM dye based FLIPR assay.
The target in experiment [3] is T2, C3a anaphylatoxin chemotactic receptor (Homo sapiens) (UniProt Q16581).
T2 sequence (whole entry): T1 sequence (Q16581 whole entry)

Experiment [4] has as its target T2, C3a anaphylatoxin chemotactic receptor (Homo sapiens). The source holds these as a separate data set.
For experiment [5] the target is unchanged. The experiment in a line: Agonist activity against C3AR in HMDMs assessed as increase in intracellular calcium release up to 100 uM by Fluo-3 AM dye based FLIPR assay. It is filed as functional, cell-based. The essentials: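 Overnight-plated HMDMs (5 × 10^4/well) loaded with 4 μM Fluo-3 AM for 1 h at 37 °C, washed into HBSS with 2.5 mM probenecid, 20 mM HEPES, pH 7.4; compound range added and Ca2+ fluorescence read ≥60 s (495/520 nm) by FLIPR.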
(In general: A change in cytosolic calcium serves as a functional read-out for many receptors and channels.)

The target is the same in experiment [6]. The experiment in a line: Agonist activity against C3AR in HMDMs assessed as increase in IL-1beta mRNA expression at 300 nM incubated for 30 mins in presence of 30 mins pre-treatment with 10 uM (2-(2,2-Diphenylethoxy)acetyl)-L-arginine by qRT-PCR method. The procedure, abridged: (§1)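 HMDMs seeded at 1 × 10^6 mL−1, adhered overnight, pretreated with C3aR antagonist (10 μM, 30 min), then stimulated 30 min at 0.3 μM. RNA extracted; qRT-PCR normalized to 18S rRNA; fold change relative to untreated control; mean ± SEM, three independent experiments.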

In experiment [7] the target is T1, C3a anaphylatoxin chemotactic receptor. The experiment in a line: Agonist activity against C3AR in HMDMs assessed as increase in intracellular calcium release by Fluo-3 AM dye based FLIPR assay relative to 1 uM C3a.
The target of experiment [8] is T2, C3a anaphylatoxin chemotactic receptor (Homo sapiens). Briefly: Agonist activity against C3AR in HMDMs assessed as increase in TNFalpha mRNA expression at 300 nM incubated for 30 mins in presence of 30 mins pre-treatment with 10 uM (2-(2,2-Diphenylethoxy)acetyl)-L-arginine by qRT-PCR method. The essentials: as §1
Experiment [9] addresses T3, C5a anaphylatoxin chemotactic receptor 1 (Homo sapiens) (UniProt P21730).
T3 sequence (whole entry): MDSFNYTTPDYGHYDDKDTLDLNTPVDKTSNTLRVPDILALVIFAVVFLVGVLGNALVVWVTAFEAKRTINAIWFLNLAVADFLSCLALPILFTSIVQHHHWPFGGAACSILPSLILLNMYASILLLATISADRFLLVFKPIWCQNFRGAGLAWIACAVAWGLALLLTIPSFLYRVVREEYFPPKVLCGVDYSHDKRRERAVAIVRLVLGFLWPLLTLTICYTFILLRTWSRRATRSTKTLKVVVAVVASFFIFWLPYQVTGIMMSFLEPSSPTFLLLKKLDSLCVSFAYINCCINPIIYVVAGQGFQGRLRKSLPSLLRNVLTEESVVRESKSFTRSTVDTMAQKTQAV
Briefly: Displacement of [125I]-C5a from C5AR in HMDMs 20 uM by scintillation counting method.

The target in experiment [10] is T2, C3a anaphylatoxin chemotactic receptor (Homo sapiens). Briefly: Agonist activity against C3AR in C3a desensitized HMDMs assessed as increase in intracellular calcium release at 10 uM added 5 mins post C3a-induced desensitization by Fluo-3 AM dye based FLIPR. It is filed as functional, cell-based. The procedure, abridged: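 HMDMs desensitized with 300 nM C3a at t0, then given test agonist at 10 μM; calcium signal monitored on FLIPR after Fluo-3 AM loading (4 μM, 1 h, 37 °C) in HBSS with 2.5 mM probenecid, 20 mM HEPES, pH 7.4; excitation 495, emission 520 nm.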

Experiment [11] has the same target. The experiment in a line: Agonist activity against C3AR in HMDMs assessed as increase in CCL3 mRNA expression at 300 nM incubated for 30 mins by qRT-PCR method. The essentials: (§2)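 HMDMs (CSF-differentiated CD14+ blood monocytes, day 7) seeded at 1 × 10^6 mL−1 and adhered overnight, then stimulated 30 min at 0.3 μM. RNA extracted; qRT-PCR normalized to 18S rRNA; fold change relative to untreated control; mean ± SEM of three independent experiments.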
On the technique in general: Real-time PCR tracks product formation cycle by cycle.

Experiment [12] shares this target. Briefly: Agonist activity against C3AR in HMDMs assessed as increase in TNFalpha mRNA expression at 300 nM incubated for 30 mins by qRT-PCR method. The procedure, abridged:
as §2

For experiment [13] the target is unchanged. The experiment in a line: Agonist activity against C3AR in HMDMs assessed as increase in IL-1beta mRNA expression at 300 nM incubated for 30 mins by qRT-PCR method. The essentials: as §2
The target is the same in experiment [14]. The experiment in a line: Agonist activity against C3AR in HMDMs assessed as increase in CCL3 mRNA expression at 300 nM incubated for 30 mins in presence of 30 mins pre-treatment with 10 uM (2-(2,2-Diphenylethoxy)acetyl)-L-arginine by qRT-PCR method. The essentials: as §1

`N=C(N)NCCC[C@H](NC(=O)c1nc(C(c2ccccc2)c2ccccc2)no1)C(=O)O`: the IC50 is 12 nM in [1] and 1000 nM in experiment [2].

For the molecule `Cc1nc(C(c2ccccc2)c2ccccc2)oc1C(=O)N[C@@H](CCCNC(=N)N)C(=O)O`, the IC50 in experiment [1] is 100 nM; in experiment [2], 3980 nM.

On to `Cc1nc(C(c2ccccc2)c2ccccc2)n(C)c1C(=O)N[C@@H](CCCNC(=N)N)C(=O)O`, for which the pEC50 entry in experiment [3] was “inactive”. Besides, the half-maximal inhibitory concentration (IC50) in [1] is 1140 nM. The pIC50 result in experiment [4] is “inactive”.

For the molecule `N=C(N)NCCC[C@H](NC(=O)c1noc(C(c2ccccc2)c2ccccc2)n1)C(=O)O`, the IC50 in experiment [1] was 54 nM; in experiment [2], 1000 nM.

For the molecule `N=C(N)NCCC[C@H](NC(=O)CNCC(c1ccccc1)c1ccccc1)C(=O)O`, in experiment [5], the outcome was inactive. Also, the half-maximal inhibitory concentration (IC50) in experiment [1] turned out to be 150 nM.

For `N=C(N)NCCC[C@H](NC(=O)c1nnc(C(c2ccccc2)c2ccccc2)o1)C(=O)O`, the IC50 was found to be 967 nM in experiment [1] and 19000 nM in experiment [2].

For the molecule `N=C(N)NCCC[C@H](NC(=O)c1oc(C(c2ccccc2)c2ccccc2)nc1-c1ccccc1)C(=O)O`, the IC50 is 110 nM in experiment [1] and 2000 nM in experiment [2].

With `N=C(N)NCCC[C@H](NC(=O)c1coc(C(c2ccccc2)c2ccccc2)n1)C(=O)O`, the half-maximal inhibitory concentration (IC50) in experiment [1] was 19 nM.

`Cc1[nH]c(C(c2ccccc2)c2ccccc2)nc1C(=O)N[C@@H](CCCNC(=N)N)C(=O)O`: the result in experiment [6], in experiment [8], in experiment [10] and in [14] was inactive. In addition, the EC50 in experiment [7] is 25.1 nM. Moreover, the inhibition result in experiment [9] was “inactive”. This molecule also yielded a half-maximal inhibitory concentration (IC50) in experiment [1] of 10 nM. Further, the outcome in [11], in experiment [12] and in experiment [13] was Active.

Consider `N=C(N)NCCC[C@H](NC(=O)CSCC(c1ccccc1)c1ccccc1)C(=O)O`, for which the outcome in [5] was inactive. Moreover, the IC50 in [1] came to 8 nM.

Consider `Cc1oc(C(c2ccccc2)c2ccccc2)nc1C(=O)N[C@@H](CCCNC(=N)N)C(=O)O`, for which the pEC50 entry in [3] was “Active”. In experiment [1], the IC50 was determined as 11 nM.

With `N=C(N)NCCC[C@H](NC(=O)COCC(c1ccccc1)c1ccccc1)C(=O)O`, in experiment [5], the outcome was inactive. The results for the 50% inhibitory concentration (IC50) in [1] and in [2] were 10 nM and 1260 nM, respectively.

As for `N=C(N)NCCC[C@H](NC(=O)c1nc(C(c2ccccc2)c2ccccc2)[nH]c1-c1ccccc1)C(=O)O`, the EC50 in experiment [7] was over 31600 nM. In experiment [1], this molecule showed an IC50 of 87 nM.

As for `Cc1c(C(=O)N[C@@H](CCCNC(=N)N)C(=O)O)nc(C(c2ccccc2)c2ccccc2)n1C`, the EC50 in experiment [7] came to 40 nM. Further, the IC50 in experiment [1] worked out at 31 nM.

As for `N=C(N)NCCC[C@H](NC(=O)CCCC(c1ccccc1)c1ccccc1)C(=O)O`, the outcome in experiment [5] was inactive. Further, the IC50 in experiment [1] came to 96 nM.

What is called IC50 is the concentration at which inhibition is half-maximal. In general, EC50 refers to the concentration needed to bring the measured effect to its halfway point.
